Measurements published in publication PMC8458670 (Slas Discovery, 2022).

Columns and labels:
[1] = molecular target: SARS-CoV-2 nsp14 (Severe acute respiratory syndrome coronavirus 2, UniProt P0DTD1); experiment: Radiometric nsp14 MTase activity assay; assay type: biochemical
[2] = molecular target: nsp14 (amino acids 1-527) (Severe acute respiratory syndrome coronavirus 2, UniProt P0DTD1); experiment: Surface plasmon resonance binding to biotinylated nsp14; parameters: species or system SARS-CoV-2
In short: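 SPR used N-terminally biotinylated nsp14 (aa 1–527) coupled on a CM5 chip, with C-terminally biotinylated SETD3 (aa 1–605) as control. Test compounds were injected at five concentrations (0.6–50 µM, or 0.06–5 µM for some) at 50 µL/min. Running buffer was HBS-EP Plus (10 mM HEPES pH 7.4, 150 mM NaCl, 2 mM EDTA, 0.005% Tween-20) with 0.5% DMSO. Contact time was 60 s and dissociation 120 s, with blank-buffer and DMSO (0.4–0.6%) corrections.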

Work on `Nc1ncnc2c1ncn2[C@@H]1O[C@H](CSCC[C@H](N)C(=O)O)[C@@H](O)[C@H]1O` [SAH, S-Adenosylhomocysteine] yielded an IC50 [1] of 130 ± 30 nM and a Kd [2] of 140 nM.
